This series is described as follows: Toxicity liver stage against HepG2, at 10uM. It is filed as cell-based. Set-up: test concentration 10 uM, cell line HepG2-A16-CD81EGFP. To be noted: human, HepG2-A16-CD81EGFP cells; read-out: INHIBITION
The method in brief: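 Uninfected HepG2-A16-CD81EGFP cells, 3 × 10^3 per well, 1536-well, plated on prespotted compound at 10 μM final, parasite-free screening media added to match infected plates; puromycin 10 μM positive, DMSO 0.5% negative; run in parallel with 48 h PbLuc assay at 37 °C, 5% CO2; viability by CellTiter-Glo luminescence, normalized to controls.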
For `CCc1nc(C2CCCN(C(=O)NCCOC)C2)no1` (stereo not given), the cytotoxicity at 10 µM was -0.775%. To `O=C(CC1CC1)N[C@@H]1CN(Cc2ccccn2)C[C@@H]2CCCO[C@@H]21` belongs 6.09%; to `CC1=N[C@@]2(CC[C@@H]3CN(CC(C)C)C[C@@H]32)C(=O)N1C`, 3.5%; to `CN1CCN(Cc2ccoc2)Cc2cccnc21`, 0.899%. Take `CCc1c(C)nc(-n2nc(C3CC3)cc2NC(C)=O)[nH]c1=O`: the cytotoxicity at 10 µM worked out at 30.3%.

Take `O=C(NCC1CCOC1)c1cc(-c2cccc(Cl)c2)[nH]n1` (stereo not given): the cytotoxicity at 10 µM is -1.74%. To `O=C1NCC2(CCC(C(=O)N3CCC(O)CC3)CC2)Oc2ccccc21` (stereo not given) belongs -21.7%. Take `CC(C(=O)NCCN1CCCCCC1)n1cncn1` (stereo not given): the cytotoxicity at 10 µM is -1.4%. To `O=C(COc1ccccc1)NCC1CCN(Cc2ccsc2)CC1` belongs -4.59%.

`O=C(NCCc1cccs1)N1CCC[C@H]1CO`: the cytotoxicity at 10 µM came to 10.3%.

As for `c1cncc(CN2CCCn3nnc(COCC4CC4)c3C2)c1`, the cytotoxicity at 10 µM was -110%. With `Cc1nnc(SC2CCc3ccccc3NC2=O)o1` (stereo not given), the cytotoxicity at 10 µM worked out at 1.35%.

Turning to `CC(C)CNC(=O)CNC(=O)Nc1cccc(Cl)c1-n1cccn1`, the cytotoxicity at 10 µM was -2.45%. To `O=C(c1cnc(-c2ccco2)s1)N1CCCC1Cn1cccn1` (stereo not given) belongs -1.08%. To `COc1cccc(CN2CCC(c3nn(CCN)c4nccnc34)C2)c1` (stereo not given) belongs -24.7%; to `CC(NC(=O)NCCc1ccc(Cl)s1)c1ccccn1` (stereo not given), -3.07%. Regarding `CC(C)Oc1cc(N2C[C@H](C3CC3)[C@@H](N)C2)nc(N)n1`, the cytotoxicity at 10 µM is -4.75%. To `Brc1ccc(NCCCOC2CCOCC2)nc1` belongs 1.52%; to `O=C1CCC(=O)N1CCN1CCN(c2cc(F)ccc2F)CC1`, 9.44%; to `COC(=O)CCCn1ccnc1-c1ccc(OC)c(F)c1F`, -2.8%.

In the case of `CN(C)S(=O)(=O)N1C[C@H]2CCC[C@@]2(COCc2cccnc2)C1`, the cytotoxicity at 10 µM came to 9.19%. Take `CN(CCCc1nccn1C)C(=O)C1CCN(C(=O)C2CCCC2)CC1`: the cytotoxicity at 10 µM was -15.3%. To `CCc1nc(CC(=O)N2CCOCC2c2ncon2)cs1` (stereo not given) belongs -2.58%; to `Cn1ccnc1CN1CCN(CCOc2ccccc2F)CC1`, -10.9%. To `CCN(Cc1cc(Cl)ccc1OC)Cc1nccn1C` belongs 1.87%; to `O=C(c1ccnc(C2CCNCC2)c1)N1CCCOCC1`, -3.64%; to `O=C(CCNc1ncc2c(n1)CCN2c1ccccc1)N1CCCC1`, 9.5%. To `CCN1CCC(CC(=O)N2CCCCC2CCn2cccn2)CC1` (stereo not given) belongs -5.02%. For `COCCC(=O)N1C[C@H]2CN(Cc3cccnc3)C(=O)[C@H]2C1`, the cytotoxicity at 10 µM is -0.95%. For the compound `CC(C)Oc1ncnc2c1CCN(Cc1ccc(F)cc1)CC2`, the cytotoxicity at 10 µM came out at 5.68%. `Cc1ccccc1C(CNC(=O)CSc1nnc(N)s1)N(C)C` (stereo not given): the cytotoxicity at 10 µM stood at 12%. To `Cc1cc(C(=O)N2CCCC(c3noc(C)n3)C2)[nH]n1` (stereo not given) belongs -6.67%.

Take `CC(C)C(C)NC(=O)Nc1ccc(CC(N)=O)cc1` (stereo not given): the cytotoxicity at 10 µM is -3.36%. Turning to `Cc1ncc2c(n1)CN(CC(=O)Nc1c(C)nn(C)c1C)CC2`, the cytotoxicity at 10 µM is -11.1%.

For `O=C(c1ccccc1Cl)N1CC[C@H](O)[C@@H](N2CCOCC2)CC1`, the cytotoxicity at 10 µM was -4.91%. Consider `O=S(=O)(Cc1cccc2cccnc12)NC(CO)c1ccco1` (stereo not given), for which the cytotoxicity at 10 µM is 4.22%. With `Cc1noc(C)c1CCC(=O)N1CCn2cccc2C1C` (stereo not given), the cytotoxicity at 10 µM is -0.376%. To `CN(C)CCN1C[C@@H]2OCCN(Cc3cnn(C)c3)[C@@H]2C1` belongs -140%. To `CC(c1ccc(Cl)cc1)N1CCN(CCCS(N)(=O)=O)CC1` (stereo not given) belongs -1.44%; to `CCS(=O)(=O)c1ncc(CN(C)Cc2ccccn2)n1CCOC`, -13.3%.

For the origin of these results see ChEMBL document CHEMBL4513216, “Probing the Open Global Health Chemical Diversity Library for Multistage-Active Starting Points for Next-Generation Antimalarials” (ACS Infect Dis, 2020).
